Bioassay records (PubChem)
PglD DTNB: C. jejuni PglD acetyltransferase inhibitors, primary screen, biochemical, DTNB colorimetric, single point; UDP-N-acetylbacillosamine N-acetyltransferase PglD (Campylobacter jejuni); purified PglD enzyme, DTNB colorimetric CoA detection; inhibition, % at 12.5 µM; hit rate 0.098% among 360,000; AID 602405, 2012; in the data active means inhibition above about 16%, passing the limit was not always enough; inconclusive means no clear call, values can overlap the other calls
DENV2 CPE rescue: inhibitors of DENV2 cytopathic effect, primary screen, cell-based, plate reader, single concentration | DENV2-infected cells, cytopathic effect rescue | CPE inhibition, % at 9.99 µM | hit rate 1.7% among 350,000 | AID 651640, 2012; in the data active means CPE inhibition above about 20%, passing the limit was not always enough; inconclusive means no clear call, values can overlap the other calls; tested in BHK-21 cells;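 further: 0% = median of neutral control wells and 100% = median of positive control wells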
FN deposition inh: inhibitors of fibronectin matrix deposition, primary screen, AH1F cells, Alexa488-fibronectin fluorescence, plate reader; AID 743247, 2014; inhibition, % at 12.6 µM; hit rate 0.086% among 350,000; AH1F fibroblasts, overnight;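 active means mean inhibition across replicates of 30% or more, regardless of how many single replicates reach that level; inconclusive means mean under 30% yet at least half of replicates reach 30%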;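 further: positive control wells lacked labelled fibronectin entirely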
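Material: AH1F fibroblast monolayer depositing Alexa488-labelled fibronectin into matrix / Amount: 10000 AH1F cells per well / Signal: fluorescence 485/525 nm / Medium: DMEM, 2% serum / Compound: single dose, pinned / Incubation: 1 h cell adhesion before compound, then overnight fibronectin incubation / Reagent: Alexa488-FN, 24 nM final / Read-out: inhibition of fibronectin deposition signal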
Ecoli rRNA inh: reduced GFP signal of wild-type E. coli, primary screen, bacterial rRNA inhibitor project, GFP/RFP fluorescence, OD600, single point; E. coli WT GFP vs humanized-ribosome RFP mutants, 24 h; stronger effect = lower value; DMSO median 0, no signal -100; GFP signal change (wild-type ribosome), % (concentration not given with the values); hit rate 1.6% among 350,000; AID 720706, 2013;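 active means significant combined selectivity score with lowered wild-type GFP, culture density cut under 30%, mutant RFP and density less affected; inactive means any of these conditions unmet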
PGC1a acetyl inh: inhibitors of PGC1a acetylation signal, primary screen, cell-based, U2OS, AlphaScreen, inhibitor mode; AlphaScreen anti-acetyl-lysine; with virally co-expressed GCN5 acetyltransferase; inhibition, % at 15.6 µM; hit rate 0.17% among 350,000;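 active means every replicate shows inhibition of at least 40%; inconclusive means mean inhibition at least 40% but some replicate below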;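 further: 0% = neutral control wells and 100% = positive control wells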
Env fusion inh: inhibitors of HIV-1 Env-driven cell-cell fusion, primary screen, HeLa-JRFL effector, CEM21 target cells, luciferase; hit rate 1.1% among 360,000; inhibition, % at 12.3 µM;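 active means mean replicate inhibition score of at least 50 and every replicate individually at or above 50; inconclusive means only one of the two criteria met; inactive means mean below 50 and not all replicates reaching 50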;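 further: 0% = plate neutral controls and 100% = maraviroc near 300 nM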
* = called active by the depositor; [ ] = remark or other dose. In the library only some 3.5% were active in any assay of this set; here they are far more common.

For Cc1ccc(S(=O)(=O)Oc2ccccc2)cc1 the results were DENV2 CPE rescue 1.2, FN deposition inh -5.5, Ecoli rRNA inh 2.6, PGC1a acetyl inh 0.1 and Env fusion inh -29.0.
`O=[N+]([O-])c1cccnc1N1CCOCC1` gave PGC1a acetyl inh -0.2 and Env fusion inh -52.6.
COc1cccc(C#Cc2cnc3c(c2)C(=O)N([C@@H](C)CO)C[C@@H](C)[C@@H](CN(C)C(=O)C2CCC2)O3)c1 was read as PglD DTNB 2.0, DENV2 CPE rescue 24.9*, Ecoli rRNA inh -1.2, PGC1a acetyl inh -18.2 and Env fusion inh -13.3[16.7 µM].
`N#Cc1nccnc1S(=O)(=O)c1cccs1` gave DENV2 CPE rescue 9.8, FN deposition inh 40.0*, Ecoli rRNA inh -53.9 and Env fusion inh 9.9.
Cc1ccc(S(=O)(=O)N(C)C[C@H]2Oc3cc(C#Cc4ccncc4)ccc3S(=O)(=O)N([C@@H](C)CO)C[C@@H]2C)cc1 was read as PglD DTNB -4.2, DENV2 CPE rescue 4.6, FN deposition inh 4.9, Ecoli rRNA inh -2.9 and PGC1a acetyl inh 36.5.
Screening NC1=C(Cl)C(=O)c2ccc(S(N)(=O)=O)cc2C1=O returned PglD DTNB -2.4, DENV2 CPE rescue -1.0, FN deposition inh 31.4*, Ecoli rRNA inh -45.6 and Env fusion inh 62.7*.
Screening Cn1cnc([N+](=O)[O-])c1Oc1cccc(O)c1 returned FN deposition inh -4.8 and Env fusion inh -1.4.
For COc1ccccc1S(=O)(=O)Nc1cc(S(=O)(=O)N2CCCCC2)ccc1N1CCOCC1 the results were DENV2 CPE rescue -4.4, FN deposition inh 6.1, Ecoli rRNA inh -27.9*, PGC1a acetyl inh -2.4 and Env fusion inh 0.9.
`CCOC(=O)CNC(=S)N(Cc1ccccc1F)C1CCCCC1` gave PglD DTNB -0.6, DENV2 CPE rescue 2.8, FN deposition inh 1.5, Ecoli rRNA inh -22.5, PGC1a acetyl inh -12.0 and Env fusion inh 25.0.
For CC(NC(=O)Nc1nccs1)(C(F)(F)F)C(F)(F)F the results were PglD DTNB -2.9.
For Cc1noc(C)c1S(=O)(=O)N(C)C[C@H]1Oc2ccc(NC(=O)Nc3ccccc3)cc2CC(=O)N([C@H](C)CO)C[C@H]1C the results were FN deposition inh 12.2, Ecoli rRNA inh 2.4, PGC1a acetyl inh inconclusive and Env fusion inh 69.4*[16.7 µM].
`C[C@H](CO)N1C[C@H](C)[C@H](CN(C)S(=O)(=O)c2ccccc2)Oc2ccc(NC(=O)NC3CCCCC3)cc2CC1=O` gave PglD DTNB 3.3, DENV2 CPE rescue -9.3, FN deposition inh -12.0, Ecoli rRNA inh -1.6, PGC1a acetyl inh 0.9 and Env fusion inh 87.3*.
Oc1ccc(Br)cc1CNc1cccc2cccnc12 was read as PglD DTNB -2.7, DENV2 CPE rescue 0.4, FN deposition inh -1.7, Ecoli rRNA inh -42.2 and Env fusion inh -28.4.
For O=C(C[C@@H]1CC[C@@H]2[C@H](COC[C@H](O)CN2C(=O)c2ccccc2)O1)Nc1ccc(-c2ccccc2)cc1 the results were PglD DTNB 0.0, DENV2 CPE rescue 44.3*, FN deposition inh -0.6, Ecoli rRNA inh -0.4 and PGC1a acetyl inh -13.9.
CC1Cc2ccccc2N1c1ncnc(N)c1[N+](=O)[O-] (stereo not given) was read as DENV2 CPE rescue -0.3, Ecoli rRNA inh 1.2 and Env fusion inh 65.5*.
Screening O=C(NC[C@H]1N[C@H](CO)[C@@H]1c1ccc(C2=CCCCC2)cc1)c1ccc(F)cc1 returned PglD DTNB -0.7, DENV2 CPE rescue 44.1*, FN deposition inh -18.0, Ecoli rRNA inh -60.8 and PGC1a acetyl inh -27.7.
`Cc1noc(C)c1NC(=O)N(C)C[C@@H]1Oc2c(NC(=O)C3CCCCC3)cccc2C(=O)N([C@H](C)CO)C[C@H]1C` gave PglD DTNB 0.2, DENV2 CPE rescue 14.2, Ecoli rRNA inh 1.4 and PGC1a acetyl inh -1.7.
Screening C[C@H]1CN([C@@H](C)CO)S(=O)(=O)c2ccc(C3=CCCCC3)cc2O[C@@H]1CN(C)C returned Ecoli rRNA inh -1.6, PGC1a acetyl inh -32.0 and Env fusion inh 10.9[16.7 µM].
C[C@H]1CN([C@@H](C)CO)C(=O)Cc2cc(NS(C)(=O)=O)ccc2O[C@@H]1CN(C)CC1CCCCC1 was read as PglD DTNB -2.4, DENV2 CPE rescue 8.7, FN deposition inh -19.4, Ecoli rRNA inh -1.0 and Env fusion inh 4.3[16.7 µM].
`O=C(CCl)Nc1cc(-c2ccccc2)nn1-c1ccccc1` gave PglD DTNB -7.8, FN deposition inh -1.0, PGC1a acetyl inh -0.7 and Env fusion inh 36.8.
For O=C(N[C@@H]1CC[C@@H](CCNC(=O)C2CCC2)O[C@H]1CO)c1ccncc1 the results were PglD DTNB 0.2, DENV2 CPE rescue 0.1, FN deposition inh -10.7, Ecoli rRNA inh 2.2, PGC1a acetyl inh 3.5 and Env fusion inh 1.4[16.7 µM].
C[C@H](CO)N1C[C@H](C)[C@@H](CN(C)S(=O)(=O)c2ccc(Cl)cc2)Oc2c(NC(=O)NC3CCCCC3)cccc2C1=O was read as PglD DTNB 1.9, DENV2 CPE rescue 20.7*, FN deposition inh -7.4, Ecoli rRNA inh -5.6 and PGC1a acetyl inh 1.7.
Screening COc1cc(/C=C2\SC(=S)N(C(C(=O)O)c3ccccc3)C2=O)cc(OC)c1OC (stereo not given) returned PglD DTNB -13.2, DENV2 CPE rescue -3.6, FN deposition inh -1.3, Ecoli rRNA inh -26.3*, PGC1a acetyl inh 5.4 and Env fusion inh -2.6.
`NS(=O)(=O)Oc1ccccc1` gave PglD DTNB 3.8, DENV2 CPE rescue 52.1*, FN deposition inh 6.8, Ecoli rRNA inh 26.0, PGC1a acetyl inh 10.0 and Env fusion inh -2.2.
Screening COc1ccc(NS(=O)(=O)c2cc(NC(=O)c3ccc(=O)[nH]n3)ccc2N2CCOCC2)cc1 returned PglD DTNB 4.7, DENV2 CPE rescue -4.0, FN deposition inh 5.8, Ecoli rRNA inh -27.4*, PGC1a acetyl inh -1.8 and Env fusion inh -19.1.
